Screening data deposited in PubChem BioAssay by Johns Hopkins Ion Channel Center.
MrgX1 antag – antagonists of human MrgX1 receptor; Q96LB2; MRGX1-HEK293 calcium flux, Fluo-4, BAM8-22 antagonism; hits give low values; B-score at 10 µM; actives 1.3% (n = 310,000); AID 588676;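 active means calcium-response B-score plate-corrected more than 3 library SD below zero, starting fluorescence within 5 deviations, no agonist response on first addition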;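 further: peak minus trough fluorescence over baseline after final BAM8-22 challenge near maximal dose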
Target sequence (Q96LB2 whole entry, looked up): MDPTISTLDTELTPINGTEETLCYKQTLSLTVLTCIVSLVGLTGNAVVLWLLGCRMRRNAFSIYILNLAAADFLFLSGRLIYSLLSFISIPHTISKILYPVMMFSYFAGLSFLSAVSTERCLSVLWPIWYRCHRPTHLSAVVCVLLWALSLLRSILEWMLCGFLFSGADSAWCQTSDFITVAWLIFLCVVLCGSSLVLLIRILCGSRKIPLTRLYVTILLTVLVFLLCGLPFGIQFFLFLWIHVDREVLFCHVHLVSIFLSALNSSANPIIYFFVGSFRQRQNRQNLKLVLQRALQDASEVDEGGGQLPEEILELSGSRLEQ
MrgX1 agonist – agonists of human MrgX1 receptor; Q96LB2; MrgX1-HEK293 cells, Fluo-4 calcium fluorescence, agonist mode; hits give high values; B-score at 10 µM; actives 0.44% (n = 310,000); AID 588627;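 active means calcium response B-score plate-corrected fluorescence ratio at least 3 library SD, with starting fluorescence B-score inside 5 SD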
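Material: MrgX1-expressing HEK293 cells / Dosing: compound as first of three additions / Incubation: overnight seeding, then 1 h dark dye loading / Signal: Fluo-4 NW calcium fluorescence / Evaluation: B-scored fluorescence response ratio / Benchmarks: positive and negative control wells on each plate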
RGS4 act – potentiators or activators of RGS4 | HEK293 M3R/inducible RGS4, carbachol calcium flux Fluo4; hits give low values | B-score at 10 µM | actives 0.92% (n = 310,000);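 active means B-score of the integrated calcium signal more than 4 SD below the library mean, with starting fluorescence not abnormally high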;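 further: negative B-score means reduced calcium response which marks RGS4 activation or potentiation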
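Assay system: Inducible-RGS4 HEK293 cells carrying M3 receptor | Schedule: Compound preincubation 20 min at room temperature before agonist | Signal: Kinetic calcium fluorescence imaging with Fluo4-AM dye, 2 µM | Read-out basis: B score from integrated fluorescence ratio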
MrgX1 allo act – human MrgX1 positive allosteric modulation, primary screen; actives 0.63% (n = 310,000); B-score at 10 µM; MrgX1-HEK293, Fluo-4 calcium flux, FDSS; hits give high values; AID 588675; Q96LB2;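 active means plate-corrected calcium response at least 3 library SD above typical, normal starting fluorescence, not activating the receptor alone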;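 further: compound read alongside a low EC10 to EC30 dose of BAM8-22 agonist; peak minus trough fluorescence over baseline measured at the second addition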
RGS4 block – human RGS4 inhibition. P49798. HEK293 M3R/RGS4 inducible, Fluo-4 calcium flux; hits give high values; triggered by carbachol at its EC20. B-score at 10 µM. actives 0.45% (n = 310,000);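 active means B-score, a plate-corrected calcium signal, over three deviations above library mean, with baseline fluorescence within five deviations of library mean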;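 further: RGS4 expression induced by doxycycline in cells with stable M3 receptor; B-score is computed from the integrated fluorescence ratio over baseline after carbachol; higher B-score means a larger calcium signal and so more RGS4 inhibition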
Target sequence (P49798 whole entry, looked up): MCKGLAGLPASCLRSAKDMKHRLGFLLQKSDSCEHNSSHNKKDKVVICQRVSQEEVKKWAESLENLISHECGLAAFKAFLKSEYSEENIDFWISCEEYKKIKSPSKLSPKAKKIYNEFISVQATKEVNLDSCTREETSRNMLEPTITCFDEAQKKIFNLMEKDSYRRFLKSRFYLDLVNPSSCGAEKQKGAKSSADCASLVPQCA
MrgX1 ant reconf – reconfirmed antagonist of human MrgX1 receptor signaling. shares compounds with MrgX1 antag. MrgX1-HEK293, BAM8-22 calcium flux, Fluo-4; hits give low values. remaining BAM8-22 calcium response % of control (hits give low values), % at 10 µM. actives 19% (n = 2,300). AID 602420;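 active means remaining agonist calcium response no higher than 100% minus 3 SD of agonist-only control wells, with starting fluorescence near control levels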;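 further: agonist BAM8-22 given at a near maximal EC90 to ECmax level; peak minus minimum fluorescence divided by baseline after agonist addition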
HEK293 Ca flux – MrgX1 antagonist counter-screen hit in parental HEK293 cells; shares compounds with MrgX1 antag; Fluo-4 calcium fluorescence, FDSS; fluorescence ratio F(max-min)/F0 at 10 µM; actives 2% (n = 4,000);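 active means duplicate-averaged calcium fluorescence ratio at least three times the standard deviation of buffer wells, a nonspecific response in parental cells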
HEK293 Ca counter – counter-screen for MrgX1 allosteric activators: effect in parental HEK293 cells. AID 624114. fluorescence ratio F(max-min)/F0 at 10 µM. shares compounds with MrgX1 antag. actives 0.4% (n = 4,000). parental HEK293 calcium flux, Fluo-4 fluorescence ratio; hits give high values;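 active means calcium fluorescence ratio, averaged over duplicates, at least 3 SD of the buffer-well ratio, meaning a nonspecific response in receptor-free cells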;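 further: untransfected parental HEK293 lacking MrgX1 used as counterscreen for MrgX1 allosteric activators; fluorescence change taken during the second addition on a kinetic imager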
HEK293 Ca cntr2 – MrgX1 activator counter-screen hit in parental HEK293 cells. shares compounds with MrgX1 antag. Fluo-4 calcium fluorescence (FDSS); hits give high values. fluorescence ratio F(max-min)/F0 at 10 µM. actives 8.7% (n = 4,000);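 active means calcium fluorescence ratio at least three times the spread of buffer wells, meaning a non-specific response in parental cells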
Large screens that a line does not name were inactive (follow-up assays come after a bar, where shown). Shown are actives, neighbours in structure and some others; about 3.5% of the full set was active somewhere.

Cc1nc2c(c3c1[nH]c1ccccc13)C(=O)CC(C)(C)C2	none
COc1ccc(Cc2cnc(N)s2)cc1	MrgX1 antag -12 | MrgX1 ant reconf 79% | HEK293 Ca flux inactive | HEK293 Ca counter inactive | HEK293 Ca cntr2 inactive
O=C(N/N=C/C1=C(N2CCOCC2)C(=C\c2ccccc2)/CC1)Nc1ccccc1	none
CCC(=O)NNC(=S)NC(=O)c1ccc(C)cc1	none
COc1cccc(CN2CCC(C(=O)N3CCN(c4ccccc4F)CC3)CC2)c1OC	MrgX1 antag -9.2 | MrgX1 ant reconf inactive | HEK293 Ca flux inactive | HEK293 Ca counter inactive | HEK293 Ca cntr2 inactive
CC(=O)Nc1ccc(Nc2nc(C)c([N+](=O)[O-])c(Nc3ccc(NC(C)=O)cc3)n2)cc1	MrgX1 antag -22.1 | MrgX1 ant reconf 82.2% | HEK293 Ca flux inactive | HEK293 Ca counter inactive | HEK293 Ca cntr2 inactive
COc1ccc(-c2csc(NC(=O)c3nc(-c4ccccc4)oc3C)n2)cc1	none
O=C(NCCCn1ccnc1)c1cccc(S(=O)(=O)Nc2ccc(Br)cc2)c1	MrgX1 antag -4.5 | MrgX1 ant reconf inactive | HEK293 Ca flux inactive | HEK293 Ca counter inactive | HEK293 Ca cntr2 inactive
c1ccc(CNc2nc3ccccc3n2CCN2CCOCC2)nc1	MrgX1 antag -4.66 | MrgX1 ant reconf inactive | HEK293 Ca flux inactive | HEK293 Ca counter inactive | HEK293 Ca cntr2 inactive
S=c1[nH]nc(-c2cccnc2)n1Cc1ccccc1	none
O=C(O)CCCCCN1C(=O)C2CCCCC2C1=O (stereo not drawn)	none
CCN(CC)C(=O)CSc1nc(OC)cc(=O)[nH]1	MrgX1 antag -9.5 | MrgX1 ant reconf inactive | HEK293 Ca flux inactive | HEK293 Ca counter inactive | HEK293 Ca cntr2 53
O=C1c2ccccc2C(=O)N1CC(O)CN1CCOCC1 (stereo not drawn)	MrgX1 antag -5.2 | MrgX1 ant reconf inactive | HEK293 Ca flux inactive | HEK293 Ca counter inactive | HEK293 Ca cntr2 inactive
COc1ccc(-c2csc(NC(=O)CSc3nc(C)nc4sc(C(=O)O)c(C)c34)n2)cc1	MrgX1 antag -6.4 | MrgX1 ant reconf 72% | HEK293 Ca flux inactive | HEK293 Ca counter inactive | HEK293 Ca cntr2 inactive
O=C(CN(c1ccccn1)S(=O)(=O)c1ccc(F)cc1)Nc1ccccc1	MrgX1 antag -6 | MrgX1 ant reconf inactive | HEK293 Ca flux inactive | HEK293 Ca counter inactive | HEK293 Ca cntr2 inactive
CCCCCNC(=O)c1cc(S(=O)(=O)N2CCCCC2)ccc1F	MrgX1 antag -7.91 | MrgX1 ant reconf inactive | HEK293 Ca flux inactive | HEK293 Ca counter inactive | HEK293 Ca cntr2 inactive
CC1(C)CC(=O)N(CC(=O)O)c2ccccc2S1	MrgX1 antag -4.5 | MrgX1 ant reconf inactive | HEK293 Ca flux inactive | HEK293 Ca counter inactive | HEK293 Ca cntr2 inactive
COc1cccc(N2CCN(S(=O)(=O)c3ccc(CN4C(=O)c5cccnc5C4=O)cc3)CC2)c1	none
CC(NC(=O)/C(C#N)=C/c1ccco1)c1ccccc1 (stereo not drawn)	none
COc1cccc(NC(=O)c2nc(S(C)(=O)=O)ncc2Cl)c1	MrgX1 antag -5.5 | MrgX1 ant reconf inactive | HEK293 Ca flux inactive | HEK293 Ca counter inactive | HEK293 Ca cntr2 inactive
C=CCSC1=C(C#N)C(c2ccccc2OC)CC(=O)N1 (stereo not drawn)	none
CCn1ncc(Br)c1C(=O)Nc1sc2c(c1C(=O)OC)CCC2	none
CCOC(=O)CC1C(=O)NCCN1S(=O)(=O)c1ccc(NC(C)=O)cc1 (stereo not drawn)	MrgX1 antag -6.5 | MrgX1 ant reconf inactive | HEK293 Ca flux inactive | HEK293 Ca counter inactive | HEK293 Ca cntr2 inactive
